DAGLB inhibitor: diacylglycerol lipase beta (human) inhibition | Q8NCG7 | HEK293T DAGLB membrane lysate, EnzChek fluorogenic substrate | inhibition, % at 5.17 µM | hit rate 0.059% among 340,000 | AID 504411; in the data active = inhibition above about 34%;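 note: 0% = enzyme with vehicle and 100% = wells lacking enzyme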
Target sequence (Q8NCG7 whole entry, looked up): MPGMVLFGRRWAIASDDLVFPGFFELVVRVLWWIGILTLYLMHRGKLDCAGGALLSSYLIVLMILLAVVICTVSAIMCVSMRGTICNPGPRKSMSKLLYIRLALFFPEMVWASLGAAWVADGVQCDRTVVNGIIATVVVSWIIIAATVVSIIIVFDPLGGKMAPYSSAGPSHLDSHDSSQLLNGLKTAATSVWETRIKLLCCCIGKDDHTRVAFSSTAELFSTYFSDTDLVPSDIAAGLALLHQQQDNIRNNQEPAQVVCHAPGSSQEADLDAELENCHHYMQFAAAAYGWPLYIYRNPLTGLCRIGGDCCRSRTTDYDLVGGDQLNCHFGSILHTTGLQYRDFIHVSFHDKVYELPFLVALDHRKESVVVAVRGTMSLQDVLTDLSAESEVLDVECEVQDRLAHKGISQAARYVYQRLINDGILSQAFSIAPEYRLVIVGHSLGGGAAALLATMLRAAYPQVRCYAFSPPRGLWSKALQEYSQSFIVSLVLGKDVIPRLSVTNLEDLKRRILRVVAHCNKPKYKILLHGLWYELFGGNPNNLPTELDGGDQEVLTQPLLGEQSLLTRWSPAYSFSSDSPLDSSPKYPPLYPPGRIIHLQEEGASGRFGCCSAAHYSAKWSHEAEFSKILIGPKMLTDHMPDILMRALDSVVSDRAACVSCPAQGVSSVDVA
Tn7 DDE FP: DD(E)-Tn7 binding inhibition, primary FP screen; inhibition, % at 8.3 µM; AID 720508; hit rate 0.13% among 370,000; FP displacement of FITC-Tn7 peptide from fibrin DD(E); 0% = median of compound wells per plate;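 active = inhibition above the mean of compounds falling within the control limits plus 3 SD of them, cut at about 14% in these data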;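 note: 0% = plate median of compound wells and 100% = 10 µM Aha-Tn7 peptide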
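Assay system: human fibrin DD(E) protein / Input: 2 µM fibrin DD(E) / Benchmarks: high control of 10 µM Aha-Tn7 peptide / Measured by: fluorescence polarization of the labelled Tn7 tracer / Medium: Tris buffer with calcium and detergent, pH 7.8 / Timing: 10 min compound pre-incubation, 3 h probe incubation at room temperature / Repeats: one replicate per compound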
Tn6 DDE FP: inhibitors of Tn6 peptide binding to human fibrin DD(E) | P02675 | Fibrin DD(E) TRITC-Tn6 fluorescence polarization displacement | inhibition, % at 8.3 µM | hit rate 0.21% among 370,000;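 active = inhibition above a per-campaign cutoff: mean of compounds within control limits plus 3 SD, cut at about 15% in these data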;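 note: 0% = median of all compound wells on the plate and 100% = blocking peptide control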
H9c2 TAG inh: inhibitors of triacylglycerol accumulation; H9c2 cells, Nile Red lipid (TAG) fluorescence; cells loaded with 200 µM oleic acid; inhibition, % at 12.5 µM; hit rate 0.66% among 230,000; AID 651582;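 active = pattern-corrected inhibition of lipid staining of at least 50% with the nuclear-stain viability signal not falling by more than 50%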;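 note: 0% = DMSO wells and 100% = triacsin C control wells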
Cardio protect: modulators protecting cardiomyocytes from myocardial damage; H9c2 cardiomyocytes, H2O2 injury protection, ATPLite, 2 h; protection from H2O2 cell death, % at 20 µM; hit rate 0.63% among 360,000;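 active = compounds giving at least 50% protection of heart cells from peroxide-induced death in the single-dose screen, raw or plate-pattern-corrected value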;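 note: 0% = DMSO wells with peroxide and 100% = DMSO wells without peroxide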
MT1-MMP act inh: MT1-MMP (human) activation inhibition; P50281; GFP/RFP ratio change, % at 20 µM; hit rate 0.061% among 360,000; HT1080 RFP-PRO-GFP cells, GFP/RFP ratio fluorescence, overnight; percent of plate control window, DMSO zero; AID 651647;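 active = GFP/RFP ratio change of at least 30% with cell ATP level not reduced by more than half and red fluorescence within 50% of control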
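Material: RFP-PRO-GFP reporter HT1080 cells. Dosing: single-point 20 µM compound, 1% DMSO. Controls: DMSO and RFP-L50D-GFP cell wells. Timing: cells overnight before dosing, compound overnight, 37 °C, 5% CO2. Measure: GFP/RFP fluorescence ratio.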
H9c2 TAG conf: confirmation of triacylglycerol accumulation inhibitors | shares compounds with H9c2 TAG inh | H9c2 lipid accumulation, Nile Red fluorescence; cells loaded with 200 µM oleic acid | inhibition, % at 12.5 µM | hit rate 71% among 990;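 active = mean inhibition across replicates of 40% or more; inactive = mean inhibition below 40%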;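 note: plate controls were DMSO only wells for no effect and Triacsin C treated wells for full effect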
Numbers without * were called inactive. In the library only some 1.4% were active in any assay of this set; here they are far more common.

Results for Cc1ccc2nc3n(c(=O)c2c1)-c1cc2ccccc2cc1C(=O)NC3Cc1ccc(O)cc1 (centres undefined) ?
DAGLB inhibitor: 2.0; Tn7 DDE FP: 5.2; Tn6 DDE FP: -1.9; H9c2 TAG inh: 63.9*; Cardio protect: 15.7; MT1-MMP act inh: -15.6; H9c2 TAG conf: 57.2*

What do the screens show for `Cc1ccc([C@H]2N[C@]3(CCCN(CC4CCCCC4)C3=O)[C@H]3C(=O)N(C)C(=O)[C@@H]23)cc1`?
DAGLB inhibitor: 2.3; Tn7 DDE FP: 3.4; Tn6 DDE FP: 6.3; H9c2 TAG inh: -1.3; Cardio protect: 2.4; MT1-MMP act inh: -1.9

Results for COC(=O)Nc1nc2ccc(SC(C)C)cc2[nH]1 ?
DAGLB inhibitor: 0.8; Tn7 DDE FP: 1.7; Tn6 DDE FP: -0.3; H9c2 TAG inh: 52.1*; Cardio protect: 0.4; MT1-MMP act inh: 11.9; H9c2 TAG conf: 60.9*

Results for O=C(CC1C[C@H](C(=O)N2CCOCC2)[C@@]2(CCC3CCCC3)c3[nH]c4ccccc4c3CCN2C1=O)NCC12CC3CC(CC(C3)C1)C2 (some centres undefined) ?
DAGLB inhibitor: 1.6; Tn7 DDE FP: -4.0; Tn6 DDE FP: -0.4; H9c2 TAG inh: 60.6*; Cardio protect: -4.1; MT1-MMP act inh: -30.7; H9c2 TAG conf: 55.8*

How did CN(C)c1ccc(NC(=O)CSc2nc3ccccc3c(=O)n2C2CCCCC2)cc1 do in these assays?
DAGLB inhibitor: -1.9; Tn7 DDE FP: 3.4; Tn6 DDE FP: 6.0; H9c2 TAG inh: 55.2*; Cardio protect: -0.1; MT1-MMP act inh: -13.5; H9c2 TAG conf: 49.4*

Results for CN(C)c1ccc(/C=C/c2ccc3ccccc3n2)cc1 ?
DAGLB inhibitor: -23.9; Cardio protect: -20.3; MT1-MMP act inh: -57.5

Results for CCCC(=O)Nc1ccc2nc(SCC(=O)Nc3ccc(N4CCOCC4)c(Cl)c3)sc2c1 ?
DAGLB inhibitor: 1.4; Tn7 DDE FP: 6.2; Tn6 DDE FP: 3.7; H9c2 TAG inh: 50.7*; Cardio protect: -1.0; MT1-MMP act inh: -4.2; H9c2 TAG conf: 34.0

How did O=c1cc(N2CCN(c3ccccc3)CC2)[nH]c(=O)n1C1CCCCC1 do in these assays?
DAGLB inhibitor: -0.7; Tn7 DDE FP: 4.5; Tn6 DDE FP: 7.2; H9c2 TAG inh: 62.5*; Cardio protect: 0.4; MT1-MMP act inh: -7.4; H9c2 TAG conf: 30.5

Results for O=C(CSc1ccc2ccccc2c1)Nc1nc2ccccc2[nH]1 ?
DAGLB inhibitor: 1.5; Tn7 DDE FP: -4.0; Tn6 DDE FP: 3.5; Cardio protect: -0.5; MT1-MMP act inh: 2.7

What do the screens show for `CC1CC2(C)Oc3ccccc3CC2C(C)C1CNCCCN(C)C` (centres undefined)?
DAGLB inhibitor: 0.4; Tn7 DDE FP: -3.7; Tn6 DDE FP: 1.7; H9c2 TAG inh: 82.2*; Cardio protect: -27.0; MT1-MMP act inh: -4.3; H9c2 TAG conf: 44.2*

How did Cc1cc(C(=O)O)ccc1N/C=C1\CCCC(C)C1=O (centres undefined) do in these assays?
DAGLB inhibitor: -0.4; Tn7 DDE FP: 1.9; Tn6 DDE FP: 6.2; H9c2 TAG inh: 10.6; Cardio protect: -8.4; MT1-MMP act inh: -1.9

Results for Cc1cc(NC(=O)CSc2nc3ccccc3c(=O)n2C2CCCC2)no1 ?
DAGLB inhibitor: -5.3; Tn7 DDE FP: -1.3; Tn6 DDE FP: -15.1; H9c2 TAG inh: 89.5*; Cardio protect: 5.1; MT1-MMP act inh: 6.5; H9c2 TAG conf: 69.2*

Results for Cc1nc2ccccn2c1C(O)(c1ccccc1)c1ccccc1 ?
Tn7 DDE FP: -3.7; Tn6 DDE FP: 4.7

How did O=C(CSc1nc2ccc(Nc3nc(N4CCOCC4)nc(N4CCOCC4)n3)cc2s1)Nc1ccccc1Cl do in these assays?
DAGLB inhibitor: 2.6; Tn7 DDE FP: -3.1; Tn6 DDE FP: 6.5; H9c2 TAG inh: 62.4*; Cardio protect: 9.9; MT1-MMP act inh: -0.7; H9c2 TAG conf: 67.5*

What do the screens show for `Cc1ccc(-n2ncc(-c3nnc(SCC(=O)NC4CCCC4)o3)c2N)cc1C`?
DAGLB inhibitor: -1.2; Tn7 DDE FP: -4.0; Tn6 DDE FP: -7.8; H9c2 TAG inh: 54.7*; Cardio protect: -21.3; MT1-MMP act inh: -1.4; H9c2 TAG conf: 37.5

How did O=S1(=O)c2ccc(N3CC[C@@H](O)C3)cc2O[C@@H]2CCN1C2 do in these assays?
Tn7 DDE FP: -1.3; Tn6 DDE FP: 4.0

Results for COC(=O)C1CCCN(C(=O)C2CCN(S(=O)(=O)c3ccccc3[N+](=O)[O-])CC2)C1 (centres undefined) ?
Tn7 DDE FP: 2.2; Tn6 DDE FP: -1.4

Results for C[C@@H]1CN([C@H](C)CO)C(=O)c2c(c3ccccc3n2C)-c2ccccc2CO[C@H]1CN(C)Cc1ccc(Oc2ccccc2)cc1 ?
DAGLB inhibitor: -4.2; Tn7 DDE FP: 0.2; Tn6 DDE FP: -3.0; H9c2 TAG inh: 59.1*; Cardio protect: -15.5; MT1-MMP act inh: 5.7; H9c2 TAG conf: 73.7*

Results for O=C(C1CCCN1S(=O)(=O)c1ccc([N+](=O)[O-])cc1)N1CCN(c2ccccc2)CC1 (centres undefined) ?
Tn7 DDE FP: 3.8; Tn6 DDE FP: 0.1

Results for Cn1ccnc1C(O)c1ccccc1 (centres undefined) ?
DAGLB inhibitor: 1.6; Tn7 DDE FP: -1.1; Tn6 DDE FP: 0.2; H9c2 TAG inh: 2.0; Cardio protect: 3.0; MT1-MMP act inh: 2.7

How did Cc1[nH]nc2c1C(c1ccccc1)N(Cc1ccccc1)C2=O (centres undefined) do in these assays?
Tn7 DDE FP: -0.1; Tn6 DDE FP: 3.6

How did COc1cccc(C(=O)Nc2ccc(NC(=O)c3ccco3)nc2)c1 do in these assays?
DAGLB inhibitor: 0.6; Tn7 DDE FP: -9.5; Tn6 DDE FP: -3.9; H9c2 TAG inh: 13.5; Cardio protect: 2.1; MT1-MMP act inh: 8.9

How did CC(C)(C)N(Cc1cn(CC2CCCCC2)nn1)S(=O)(=O)c1ccc(F)cc1Br do in these assays?
Tn7 DDE FP: -5.4; Tn6 DDE FP: -6.2

What do the screens show for `CC1(C)CC(=O)C2=C(C1)Oc1nc3ccccc3cc1C2C(C#N)C#N` (centres undefined)?
DAGLB inhibitor: 3.7; Tn7 DDE FP: -1.1; Tn6 DDE FP: -2.8; H9c2 TAG inh: 81.4*; Cardio protect: -20.9; MT1-MMP act inh: -12.2; H9c2 TAG conf: 60.4*

Assay outcomes from PubChem.
